Reference: ChEMBL document CHEMBL4257503, “N-Acetyl-3-aminopyrazoles block the non-canonical NF-kB cascade by selectively inhibiting NIK” (Medchemcomm, 2018)

Key:
[1] = target: T1, Inhibitor of nuclear factor kappa-B kinase subunit beta (Homo sapiens, UniProt O14920); experiment: Inhibition of recombinant human full-length N-terminal GST-fused/His6-tagged IKKbeta (M1 to S756 residues) expressed in Sf9 insect cells using ERLLDDRHDSGLDSMKDEE peptide as substrate measured after 60 mins by ADP-Glo kinase assay
T1 sequence (O14920 whole entry): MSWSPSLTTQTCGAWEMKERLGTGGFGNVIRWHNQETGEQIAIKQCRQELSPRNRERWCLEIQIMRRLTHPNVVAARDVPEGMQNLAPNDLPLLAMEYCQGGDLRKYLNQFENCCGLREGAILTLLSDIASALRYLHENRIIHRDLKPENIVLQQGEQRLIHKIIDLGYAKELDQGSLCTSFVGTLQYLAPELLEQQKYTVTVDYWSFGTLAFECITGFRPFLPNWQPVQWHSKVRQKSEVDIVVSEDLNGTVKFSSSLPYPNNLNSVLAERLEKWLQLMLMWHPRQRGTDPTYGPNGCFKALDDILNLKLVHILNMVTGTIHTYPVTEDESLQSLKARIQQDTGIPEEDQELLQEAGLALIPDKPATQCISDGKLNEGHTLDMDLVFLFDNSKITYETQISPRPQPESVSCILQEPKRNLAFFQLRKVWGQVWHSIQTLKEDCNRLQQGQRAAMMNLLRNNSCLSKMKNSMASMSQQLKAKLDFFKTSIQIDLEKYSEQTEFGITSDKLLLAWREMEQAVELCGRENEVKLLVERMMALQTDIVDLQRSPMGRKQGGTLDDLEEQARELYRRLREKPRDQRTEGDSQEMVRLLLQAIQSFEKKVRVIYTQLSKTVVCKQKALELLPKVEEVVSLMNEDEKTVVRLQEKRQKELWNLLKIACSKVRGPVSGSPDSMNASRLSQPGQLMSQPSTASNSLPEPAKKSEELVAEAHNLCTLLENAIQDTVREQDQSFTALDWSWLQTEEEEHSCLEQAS

[2] = target: T2, Inhibitor of nuclear factor kappa-B kinase subunit epsilon (Homo sapiens, UniProt Q14164); experiment: Inhibition of recombinant human full-length N-terminal GST-fused/His6-tagged IKKepsilon (M1 to V716 residues) expressed in Sf9 insect cells using ERLLDDRHDSGLDSMKDEE peptide as substrate measured after 60 mins by ADP-Glo kinase assay
T2 sequence (Q14164 whole entry): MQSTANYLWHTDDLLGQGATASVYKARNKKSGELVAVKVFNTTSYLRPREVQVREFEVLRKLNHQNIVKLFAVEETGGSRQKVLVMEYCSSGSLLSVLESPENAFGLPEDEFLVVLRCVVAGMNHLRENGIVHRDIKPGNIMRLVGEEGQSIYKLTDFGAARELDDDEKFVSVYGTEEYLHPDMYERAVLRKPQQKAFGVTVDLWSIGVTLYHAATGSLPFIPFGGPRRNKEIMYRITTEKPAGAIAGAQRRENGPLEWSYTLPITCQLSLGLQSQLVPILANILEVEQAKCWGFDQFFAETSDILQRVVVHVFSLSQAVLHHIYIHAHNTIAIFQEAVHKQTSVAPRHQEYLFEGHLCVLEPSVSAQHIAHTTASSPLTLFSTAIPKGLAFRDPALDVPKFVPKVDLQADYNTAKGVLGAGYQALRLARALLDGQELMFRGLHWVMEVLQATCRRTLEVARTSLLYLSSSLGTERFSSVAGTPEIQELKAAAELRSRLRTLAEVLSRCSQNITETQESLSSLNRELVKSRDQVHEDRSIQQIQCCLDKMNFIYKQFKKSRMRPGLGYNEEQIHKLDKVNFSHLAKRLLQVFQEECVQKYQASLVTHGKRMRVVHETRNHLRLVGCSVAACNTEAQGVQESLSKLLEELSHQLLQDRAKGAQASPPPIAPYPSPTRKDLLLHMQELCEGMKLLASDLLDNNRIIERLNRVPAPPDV

[3] = target: T3, Mitogen-activated protein kinase kinase kinase 14 (Homo sapiens, UniProt Q99558); experiment: Inhibition of recombinant human full-length N-terminal GST-fused/His6-tagged NIK (M1 to P947 residues) expressed in Sf9 insect cells using AKDVDQGSLCTSFVGTLQY peptide as substrate measured after 60 mins by ADP-Glo kinase assay
Target sequence in this assay (Q99558 whole entry, the tested form may be a part): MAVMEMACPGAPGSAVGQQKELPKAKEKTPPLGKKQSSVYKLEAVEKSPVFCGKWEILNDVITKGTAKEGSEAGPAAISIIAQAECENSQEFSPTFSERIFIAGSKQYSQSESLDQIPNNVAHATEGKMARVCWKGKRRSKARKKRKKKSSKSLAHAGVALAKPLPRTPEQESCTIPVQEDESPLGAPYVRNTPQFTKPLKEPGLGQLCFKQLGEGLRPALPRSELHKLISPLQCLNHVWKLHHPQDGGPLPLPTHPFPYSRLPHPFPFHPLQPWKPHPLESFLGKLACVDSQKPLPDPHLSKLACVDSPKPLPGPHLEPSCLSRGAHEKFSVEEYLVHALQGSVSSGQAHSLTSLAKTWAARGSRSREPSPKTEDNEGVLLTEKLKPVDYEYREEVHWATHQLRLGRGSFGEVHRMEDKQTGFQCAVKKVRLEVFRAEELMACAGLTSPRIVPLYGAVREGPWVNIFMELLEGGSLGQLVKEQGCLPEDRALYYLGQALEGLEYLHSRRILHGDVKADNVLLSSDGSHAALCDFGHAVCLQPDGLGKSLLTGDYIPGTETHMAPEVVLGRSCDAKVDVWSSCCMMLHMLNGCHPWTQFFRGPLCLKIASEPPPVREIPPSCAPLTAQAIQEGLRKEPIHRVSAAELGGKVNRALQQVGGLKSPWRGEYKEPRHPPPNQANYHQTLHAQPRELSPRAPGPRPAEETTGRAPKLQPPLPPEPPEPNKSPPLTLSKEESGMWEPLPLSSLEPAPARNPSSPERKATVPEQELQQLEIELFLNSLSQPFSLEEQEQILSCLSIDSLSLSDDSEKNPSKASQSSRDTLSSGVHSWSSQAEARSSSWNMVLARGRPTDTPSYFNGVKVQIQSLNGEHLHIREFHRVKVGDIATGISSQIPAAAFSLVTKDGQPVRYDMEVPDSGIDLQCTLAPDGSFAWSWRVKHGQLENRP

[4] = target: T4, Inhibitor of nuclear factor kappa-B kinase subunit alpha (Homo sapiens, UniProt O15111); experiment: Inhibition of recombinant full length human His-tagged IKKalpha expressed in baculovirus expression system using ERLLDDRHDSGLDSMKDEE peptide as substrate measured after 60 mins by ADP-Glo kinase assay
T4 sequence (O15111 whole entry): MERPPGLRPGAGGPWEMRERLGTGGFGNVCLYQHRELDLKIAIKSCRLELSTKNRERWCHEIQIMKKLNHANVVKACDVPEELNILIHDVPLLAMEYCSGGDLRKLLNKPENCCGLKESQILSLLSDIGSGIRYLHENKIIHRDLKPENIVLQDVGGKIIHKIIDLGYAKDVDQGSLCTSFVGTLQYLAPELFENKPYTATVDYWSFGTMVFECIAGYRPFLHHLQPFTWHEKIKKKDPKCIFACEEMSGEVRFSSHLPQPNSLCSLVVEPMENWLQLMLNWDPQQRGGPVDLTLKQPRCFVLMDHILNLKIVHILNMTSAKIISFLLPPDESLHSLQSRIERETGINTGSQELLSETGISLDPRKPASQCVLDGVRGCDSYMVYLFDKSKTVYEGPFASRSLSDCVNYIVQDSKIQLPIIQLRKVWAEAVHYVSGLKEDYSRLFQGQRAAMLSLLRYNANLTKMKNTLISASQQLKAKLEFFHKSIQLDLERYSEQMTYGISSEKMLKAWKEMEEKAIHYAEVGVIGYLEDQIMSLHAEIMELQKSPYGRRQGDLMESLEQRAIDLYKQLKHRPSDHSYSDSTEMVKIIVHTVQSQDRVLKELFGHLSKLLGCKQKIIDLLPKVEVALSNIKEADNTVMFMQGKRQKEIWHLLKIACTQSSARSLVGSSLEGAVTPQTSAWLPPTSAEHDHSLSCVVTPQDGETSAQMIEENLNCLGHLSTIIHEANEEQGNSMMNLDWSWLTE
Method in brief: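 Recombinant human IKKα, peptide substrate 100 µM, enzyme 8 ng/µL, ATP 1 µM in Tris-HCl pH 7.5 buffer with MgCl2, MnCl2, DTT, Na3VO4, BSA; 25°C, 60 min; ADP-Glo luminescence. Ten concentrations 0.005–100 µM; IC50 by nonlinear regression; means ± SD of three independent experiments.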

[5] = target: T3, Mitogen-activated protein kinase kinase kinase 14; experiment: Inhibition of NIK-induced NFkappaB activation in human EJM cells at 50 uM after 6 hrs by dual luciferase reporter gene assay relative to control; type: cell-based
Method in brief: (§1)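 Cells were nucleofected with the pGL4.32 NF-κB-RE firefly luciferase and pGL4.74 TK-Renilla plasmids (3 µg, 10:1 ratio) and cultured for 24 h at 37 °C. Compound (10, 25, 50 or 100 µM) was then added for 6 h. Firefly luminescence was normalised to Renilla from the same sample and expressed as % of vehicle control. Means ± SD of three independent experiments.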
Target sequence in this assay (Q99558 whole entry, looked up, the tested form may be a part): as the sequence (Q99558 whole entry, the tested form may be a part) above

[6] = test system: MDA-MB-231; experiment: Inhibition of NFkappaB activation in human MDA-MB-231 cells at 100 uM after 6 hrs by dual luciferase reporter gene assay relative to control; type: cell-based; method in brief: as §1
[7] = species: Homo sapiens; experiment: Inhibition of NFkappaB activation in human SKBR3 cells at 100 uM after 6 hrs by dual luciferase reporter gene assay relative to control; type: cell-based; method in brief: as §1
[8] = Cytotoxicity against human MDA-MB-231 cells assessed as cell viability at 100 uM after 6 hrs by CellTiter Glo luminescent assay relative to control; type: cell-based; conditions: read-out: Activity
Method in brief: (§2)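 Cells seeded at 5 x 10^3 per well and exposed for 6 h to the compound (10, 25, 50 or 100 µM) or to DMSO vehicle. Viability was read as intracellular ATP by CellTiter Glo luminescence.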

[9] = Cytotoxicity against human EJM cells assessed as cell viability at 50 uM after 6 hrs by CellTiter Glo luminescent assay relative to control; type: cell-based; conditions: read-out: Activity; method in brief: as §2
[10] = Cytotoxicity against human SKBR3 cells assessed as cell viability at 100 uM after 6 hrs by CellTiter Glo luminescent assay relative to control; type: cell-based, SK-BR-3; conditions: read-out: Activity; method in brief: as §2
[11] = target: T3, Mitogen-activated protein kinase kinase kinase 14; experiment: Inhibition of NIK-induced NFkappaB activation in human EJM cells at 25 uM after 6 hrs by dual luciferase reporter gene assay relative to control; type: cell-based; method in brief: as §1
Target sequence in this assay (Q99558 whole entry, looked up, the tested form may be a part): as the sequence (Q99558 whole entry, the tested form may be a part) above

[12] = Cytotoxicity against human EJM cells assessed as cell viability at 25 uM after 6 hrs by CellTiter Glo luminescent assay relative to control; type: cell-based; conditions: read-out: Activity; method in brief: as §2
[13] = test system: MDA-MB-231; experiment: Inhibition of NFkappaB activation in human MDA-MB-231 cells at 1 uM after 6 hrs by dual luciferase reporter gene assay relative to control; type: cell-based
[14] = species: Homo sapiens; experiment: Inhibition of NFkappaB activation in human SKBR3 cells at 1 uM after 6 hrs by dual luciferase reporter gene assay relative to control; type: cell-based
[15] = Cytotoxicity against human MDA-MB-231 cells assessed as cell viability at 1 uM after 6 hrs by CellTiter Glo luminescent assay relative to control; type: cell-based; conditions: read-out: Activity
[16] = Cytotoxicity against human EJM cells assessed as cell viability at 1 uM after 6 hrs by CellTiter Glo luminescent assay relative to control; type: cell-based; conditions: read-out: Activity
[17] = Cytotoxicity against human SKBR3 cells assessed as cell viability at 1 uM after 6 hrs by CellTiter Glo luminescent assay relative to control; type: cell-based, SK-BR-3; conditions: read-out: Activity

IC50 [1] [µM] | IC50 [2] [µM] | IC50 [3] [µM] | IC50 [4] [µM] | inhibition [5] [%] | inhibition [11] [%] | Compound | inhibition [6] [%] | inhibition [7] [%] | viability at 6 h, 100 µM [8] [%] | viability at 6 h, 50 µM [9] [%] | viability at 6 h, 100 µM [10] [%] | viability at 6 h, 25 µM [12] [%] | inhibition [13] [%] | inhibition [14] [%] | viability at 6 h, 1 µM [15] [%] | viability at 6 h, 1 µM [16] [%] | viability at 6 h, 1 µM [17] [%]
> 100 | > 100 | 27.4 | > 100 | 66.8 | – | CCC(=O)n1nc(C)c(-c2ccc(Cl)c(Cl)c2)c1N | 10.3 | -3.14 | ≥ 80 | ≥ 80 | ≥ 80 | – | – | – | – | – | –
> 100 | > 100 | 2.9 | > 100 | – | 96.2 | Cc1nn(C(=O)C2CCC2)c(N)c1-c1ccc(Cl)c(Cl)c1 | 2.36 | 5.2 | ≥ 80 | – | ≥ 80 | ≥ 80 | – | – | – | – | –
> 100 | > 100 | 3.3 | > 100 | – | 94.7 | Cc1nn(C(=O)C2CCCCC2)c(N)c1-c1ccc(Cl)c(Cl)c1 | 2.36 | 3.7 | ≥ 80 | – | ≥ 80 | ≥ 80 | – | – | – | – | –

Compound | IC50 [1] [µM] | IC50 [2] [µM] | IC50 [3] [µM] | IC50 [4] [µM] | inhibition [5] [%] | inhibition [11] [%] | inhibition [6] [%] | inhibition [7] [%] | viability at 6 h, 100 µM [8] [%] | viability at 6 h, 50 µM [9] [%] | viability at 6 h, 100 µM [10] [%] | viability at 6 h, 25 µM [12] [%] | inhibition [13] [%] | inhibition [14] [%] | viability at 6 h, 1 µM [15] [%] | viability at 6 h, 1 µM [16] [%] | viability at 6 h, 1 µM [17] [%]
COCCOc1cnc(N)nc1-c1c[nH]c2ccc(C#CC(C)(C)O)cc12 | > 100 | > 100 | 0.07 | > 100 | – | – | – | – | – | – | – | – | 7.1 | 2.3 | ≥ 80 | ≥ 80 | ≥ 80
